Bioassay records deposited in PubChem BioAssay by The Scripps Research Institute Molecular Screening Center.
Hits are enriched below; roughly 2% of the tested compounds scored in any of these assays.
ARFGAP1 inhibitor – rat ARFGAP1 inhibition; inhibition, % at 16.5 µM; Q62848; 0.26% of 360,000 active; Arfgap1-stimulated ARF1 GTP hydrolysis, GDP FP detection; AID 651572;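 active = inhibition above a per-plate limit, mean inhibition of low control wells plus 3 SD, cut at about 25% in these data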;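 also: 0% = DMSO wells with enzyme and 100% = wells lacking Arfgap1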
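System: truncated rat Arfgap1 GAP domain / Benchmarks: high control wells lacking Arfgap1, low control full reaction with DMSO / Times: compound-enzyme preincubation 20 min, reaction 120 min, detection 60 min, 25 °C / Repeats: one replicate per compound / Also added: human ARF1(Δ1-17)-GTP substrate / Measured by: Tracer-displacement fluorescence polarization with EDTA stop, 620/688 nm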
ASAP1 GAP inh – ASAP1 ArfGAP inhibition; 0.19% of 360,000 active; inhibition, % at 16.5 µM; ASAP1-stimulated ARF1 GTP hydrolysis, GDP FP detection; in the data active = inhibition above about 25%;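 also: 0% = vehicle with enzyme and substrate and 100% = no enzyme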
UHRF1 MBD2 ctr – blocks human UHRF1 binding to methylated DNA. UHRF1 binding to methylated oligo, TR-FRET. Q96T88. inhibition, % at 4.4 µM. 0.75% of 370,000 active; in the data active = inhibition above about 21%;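 also: UHRF1 SRA domain binding a hemimethylated CpG hairpin DNA probe; 0% = median of test compound wells and 100% = reference inhibitor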
TCR CD3 inh – human TCR-CD3 binding inhibition; TAMRA-labeled TCR probe fluorescence, biochemical; inhibition, % at 9.4 µM; 0.37% of 360,000 active; in the data active = inhibition above about 19%;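 also: recombinant mutant TCR 2C K166C tagged with TAMRA read by polarization; 0% = receptor in buffer alone and 100% = receptor with positive control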
LEDGF integ inh – blocks HIV-1 LEDGF/p75-dependent DNA integration. inhibition, % at 3.7 µM. 0.64% of 370,000 active. TR-FRET IN-LEDGF/p75 DNA integration, Eu/Cy5. AID 743269;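 active = inhibition above the screen-wide mean plus 3 SD, cut at about 13% in these data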;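 also: signal is the Cy5 over europium emission ratio at 671 and 618 nm; 0% = plate median of compound wells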
MBD2 DNA inh – inhibitors of human MBD2 binding to methylated oligonucleotide; Q9UBB5; TR-FRET; inhibition, % at 4.4 µM; 0.31% of 370,000 active; in the data active = inhibition above about 13%
An asterisk follows results filed as active; x = no result shown.

SMILES	ARFGAP1 inhibitor	ASAP1 GAP inh	UHRF1 MBD2 ctr	TCR CD3 inh	LEDGF integ inh	MBD2 DNA inh
CN(C)c1ccc(N=Nc2ccc(C(=O)O)cc2)cc1	-1	10	29*	8	3	0
Cc1ccc(Cl)c(OCC(=O)OCC(=O)NC2CCCc3ccccc32)c1 (configuration not stated)	1	13	-1	9	1	3
CC1=C2NC(N)=[N+](CC3CC3)C(Cc3ccccc3)[C@@H]2n2c(=O)n(-c3ccccc3)c(=O)n2C1 (some centres not stated)	x	x	0	x	-3	4
COC(=O)[C@H](C(C)C)N1CCc2nnn(CC3CCCCC3)c2-c2ccccc2S1(=O)=O	x	x	-2	x	1	-5
CC1(OC(=O)CCc2ccccc2)C(=O)C=C2C=C(c3ccc(C#N)cc3)N(Cc3ccco3)C=C2C1=O (configuration not stated)	7	-5	14	5	17*	-2
CCOC(=O)N1CCN(C(=O)C[C@H]2C[C@@]3(C(=O)OC)C(=C[C@H](C(C)C)O[C@@H]3C3CC3)N(CCC3=CCCCC3)C2=O)CC1	x	x	0	x	0	1
CSc1nnc(-c2cccc(NC(=O)c3ccccc3)c2)n1C	-3	-21	26*	-6	-1	-3
CC(=O)Nc1sc2c(c1-c1nc3ccccc3s1)CCN(C(C)=O)C2	x	x	-18	x	3	-5
Cc1ccc(C=Nc2ccccc2C(N)=O)o1	-4	13	11	3	-6	6
N#Cc1c(NC(=O)c2ccccc2Cl)n(Cc2ccccc2)c2nc3ccccc3nc12	0	-6	10	6	16*	1
Cc1c(N=C2SC(CC(=O)Nc3ccccc3)C(=O)N2CCN2CCOCC2)c(=O)n(-c2ccccc2)n1C (configuration not stated)	7	-6	28*	0	1	3
CCCCN(C)CCCNC(=O)Cn1cc2c(n1)-c1c(oc(C(=O)N3CCCC3)c1C)CC2	-7	-4	53*	-5	-1	2
Cc1nc2ccc(NC(=O)c3ccc(S(=O)(=O)N(C)c4ccccc4)cc3)cc2s1	17	15	26*	6	5	1
Clc1ccc2nc(CN3CCCCC3)cn2c1	8	5	27*	-8	4	1
Cc1onc(-c2c(Cl)cccc2Cl)c1C(=O)OCC(=O)c1ccccc1	5	2	52*	0	2	4
Cc1ccc(C(=O)NC2CCS(=O)(=O)C2)cc1S(=O)(=O)N1CCCCCC1 (configuration not stated)	3	-2	23*	1	5	1
COC(=O)[C@]12C[C@H](CC(=O)NCC3CCCCC3)C(=O)N(CCc3ccc(OC)c(OC)c3)C1=C[C@H](C(C)(C)C)O[C@@H]2C	11	7	23*	4	-3	5
CC(OC(=O)c1ccc(NC(=O)CC#N)cc1)C(=O)Nc1ccc(Oc2ccccc2)cc1 (configuration not stated)	-27	5	-4	35*	3	-2
O=C(CSc1nc(-c2ccccc2)c(-c2ccccc2)o1)N1CCOCC1	0	-1	92*	4	-2	0
CC1CCCC(C)N1/N=C/c1ccc([N+](=O)[O-])cc1 (configuration not stated)	-9	-1	-2	4	4	-5
COc1ccc(NC(=O)Nc2nnc(-c3ccccc3F)s2)cc1	12	-1	4	-2	-8	-3
COc1ccc(-c2nc3c(C)cc(Br)cn3c2Cc2cccc(Cl)c2)cc1OC	8	9	22*	-2	-3	7
Cc1cc(C)cc(Cn2cc(CN3CC(N4CCN(C)CC4)CS3(=O)=O)nn2)c1 (configuration not stated)	2	-5	24*	-3	-1	5
Cc1ccc(CN2CCCCC(NC(=O)Nc3ccccc3)C2=O)cc1 (configuration not stated)	x	x	-1	x	1	2
CC(=O)Nc1ccc(NCN2C(=O)C3C4CCC(C4)C3C2=O)cc1 (configuration not stated)	1	4	29*	10	12	7
SMILES	ARFGAP1 inhibitor	ASAP1 GAP inh	UHRF1 MBD2 ctr	TCR CD3 inh	LEDGF integ inh	MBD2 DNA inh
COc1cc(C(=O)OC(C)CN2CCN(C)CC2)cc(OC)c1OC (configuration not stated)	0	1	6	1	-3	1
Cc1ccc(C2(C)NC(=O)N(CC(=O)NNC(=O)c3cc(C)oc3C)C2=O)cc1 (configuration not stated)	-3	6	-2	-3	-2	5
Cc1cc(C)cc(N(C(=O)CNC(=O)c2ccco2)C(C(=O)NC2CCCCC2)c2cccnc2)c1 (configuration not stated)	13	-10	0	9	-4	-1
CSc1ccc(C(=O)C2CCCN(C(=O)c3cccnc3SC)C2)cc1 (configuration not stated)	17	0	26*	-4	0	13
O=C1CC(=O)N(C2CCCCC2)C(=O)N1c1ccccc1S(=O)(=O)Oc1ccccc1	-7	3	2	-5	0	2
O=C(c1coc2ccc(O)cc12)C1CC1	0	-3	21*	3	-5	-10
CC1CCN(C(=O)c2ccc(S(=O)(=O)N3CCCC3)cc2)CC1	-7	-5	41*	-6	-4	2
COc1ccc(C(=O)Cn2nnc(-c3ccccc3-n3cnnn3)n2)cc1	8	9	34*	-5	0	0
O=C(NNC(=S)NC(=O)c1ccc(F)cc1)c1cccnc1	2	0	-1	9	-3	3
O=C(c1cn2ccccc2n1)N1CCCC(Nc2ccc(F)c(F)c2)C1 (configuration not stated)	1	1	23*	2	-5	1
O=c1oc(-c2cccs2)nc2sc3c(c12)CCC3	2	-13	-4	2	0	1
C[C@@H](NS(=O)(=O)c1ccc(Br)cc1F)[C@@H](O)c1ccccc1	-5	-3	4	-7	3	-1
CC(NC(=O)COc1ccc(S(=O)(=O)N2CCOCC2)cc1)c1ccccc1 (configuration not stated)	2	0	2	-3	-7	1
Cc1cccc2c(=O)c(C(=O)N3CCCCCC3)c[nH]c12	7	-1	23*	2	0	10
Cc1cc(NC(=O)c2ccc(NC(=O)C3CC3)cc2)no1	-2	8	-1	-4	4	0
CC1=C(C(=O)N(C)C)CC(CC(=O)NCCc2ccccn2)C(=O)N1CCCN1CCCC1=O (configuration not stated)	-13	4	25*	1	-7	3
CCCCCCCCN1C(=O)[C@H](CC(=O)NCc2ccc(OC)c(OC)c2)C[C@@]2(C(=O)OCC)CCCC=C12	-8	10	-4	-10	3	-2
O=C(Cc1ccsc1)NCC(c1ccco1)N1CCCCC1 (configuration not stated)	-9	3	25*	6	0	-6
